pIC50, pKi: −log10 of the molar value. A value given as a limit tells only on which side of the number the result lay.

This is an account of results in ChEMBL document CHEMBL1147568, “5-lipoxygenase inhibitors with histamine H(1) receptor antagonist activity” (Bioorg Med Chem Lett, 2004).

One data set addresses Histamine H1 receptor (Homo sapiens, UniProt P35367). Description: In vitro binding affinity towards histamine H1 receptor expressed in CHO-K1 cells. Type of data set: cell-based.
Data set [1] addresses T1, Polyunsaturated fatty acid 5-lipoxygenase (Homo sapiens, UniProt P09917).
T1 sequence (P09917 whole entry): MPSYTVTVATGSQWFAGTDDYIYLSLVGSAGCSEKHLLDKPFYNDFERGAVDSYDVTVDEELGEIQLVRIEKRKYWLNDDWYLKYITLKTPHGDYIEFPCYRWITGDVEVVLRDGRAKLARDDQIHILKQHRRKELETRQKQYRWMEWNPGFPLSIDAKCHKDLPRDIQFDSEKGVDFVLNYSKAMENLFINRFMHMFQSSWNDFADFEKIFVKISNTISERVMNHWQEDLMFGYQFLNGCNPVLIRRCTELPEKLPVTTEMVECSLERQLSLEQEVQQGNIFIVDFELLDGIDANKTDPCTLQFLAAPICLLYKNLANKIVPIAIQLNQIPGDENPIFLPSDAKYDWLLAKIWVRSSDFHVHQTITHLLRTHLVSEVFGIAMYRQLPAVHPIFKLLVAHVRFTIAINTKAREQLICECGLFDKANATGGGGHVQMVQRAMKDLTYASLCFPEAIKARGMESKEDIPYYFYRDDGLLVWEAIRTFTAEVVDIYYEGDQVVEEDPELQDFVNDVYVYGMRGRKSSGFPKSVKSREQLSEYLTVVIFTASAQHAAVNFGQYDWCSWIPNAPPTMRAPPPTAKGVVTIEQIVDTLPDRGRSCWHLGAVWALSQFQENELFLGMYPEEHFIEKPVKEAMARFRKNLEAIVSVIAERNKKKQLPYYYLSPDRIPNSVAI
The data set can be described thus: In vitro inhibitory activity against 5-lipoxygenase in a human whole blood assay. Type of data set: tissue-based.

Another data set is filed under the species Rattus norvegicus. Description: Intrinsic clearance of compound against NADPH-fortified rat liver microsomes. Type of data set: ADME, Microsome. In a few lines: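 Compound incubated with NADPH-fortified rat liver microsomes to measure metabolic stability. Intrinsic clearance is reported as µL/min/mg protein.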
(In general: Liver microsomes are vesicles of endoplasmic reticulum, rich in cytochrome P450 enzymes.)

Data set [2] concerns the target T2, Polyunsaturated fatty acid 5-lipoxygenase (Rattus norvegicus, UniProt P12527).
T2 sequence (P12527 whole entry): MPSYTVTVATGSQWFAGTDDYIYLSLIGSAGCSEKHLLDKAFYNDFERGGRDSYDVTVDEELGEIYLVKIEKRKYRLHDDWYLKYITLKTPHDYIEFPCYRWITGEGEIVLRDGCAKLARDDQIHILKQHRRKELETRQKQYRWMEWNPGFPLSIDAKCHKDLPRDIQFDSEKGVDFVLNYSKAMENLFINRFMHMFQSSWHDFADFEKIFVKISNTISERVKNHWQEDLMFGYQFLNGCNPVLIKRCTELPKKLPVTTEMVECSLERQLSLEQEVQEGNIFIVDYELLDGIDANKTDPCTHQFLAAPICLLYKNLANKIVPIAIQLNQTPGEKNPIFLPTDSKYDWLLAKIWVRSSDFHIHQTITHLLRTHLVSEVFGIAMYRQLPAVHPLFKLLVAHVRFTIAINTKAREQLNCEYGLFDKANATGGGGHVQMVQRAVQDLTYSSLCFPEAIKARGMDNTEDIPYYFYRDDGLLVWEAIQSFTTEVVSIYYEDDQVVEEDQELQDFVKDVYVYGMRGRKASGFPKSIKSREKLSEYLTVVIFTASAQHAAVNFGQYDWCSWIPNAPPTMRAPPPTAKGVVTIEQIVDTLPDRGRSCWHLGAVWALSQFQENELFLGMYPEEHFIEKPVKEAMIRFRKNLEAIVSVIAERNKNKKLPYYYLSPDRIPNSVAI
Description: In vitro inhibitory activity against 5-lipoxygenase in an RBL-2H3 cell lysate. Type of data set: cell-based.

Data set [3] is described as follows: Permeability in Caco-2 cells of compound. It counts as ADME, cell-based. As to conditions: human. The gist of the method: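 Permeability measured across Caco-2 cells and reported as apparent permeability (Papp) in cm/sec.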
(In general: Caco-2 cells form a polarised layer with tight junctions and transporters.)

Histamine H1 receptor, sequence (P35367 whole entry): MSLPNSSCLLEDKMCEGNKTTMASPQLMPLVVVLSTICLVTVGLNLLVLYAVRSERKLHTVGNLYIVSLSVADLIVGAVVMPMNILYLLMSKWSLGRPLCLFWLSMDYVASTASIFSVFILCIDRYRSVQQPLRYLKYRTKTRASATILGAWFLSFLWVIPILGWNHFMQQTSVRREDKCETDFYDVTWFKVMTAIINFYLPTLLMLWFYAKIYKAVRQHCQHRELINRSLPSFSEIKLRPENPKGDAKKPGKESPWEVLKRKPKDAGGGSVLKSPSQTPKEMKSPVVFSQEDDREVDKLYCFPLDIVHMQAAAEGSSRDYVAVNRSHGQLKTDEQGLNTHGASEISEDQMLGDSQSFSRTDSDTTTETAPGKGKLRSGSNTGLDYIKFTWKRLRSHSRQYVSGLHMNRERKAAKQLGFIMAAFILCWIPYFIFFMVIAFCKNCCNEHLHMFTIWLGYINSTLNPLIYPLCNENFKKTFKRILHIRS

Usually pKi stands for the Ki on a negative log10 scale, so that one unit is a factor of ten. Low values mean a high Ki, high ones a low Ki. For the molecule `NC(=O)N(O)CCC#C[C@@H]1CC[C@@H](CN2CCN([C@H](c3ccccc3)c3ccc(Cl)cc3)CC2)O1`, the pKi at Histamine H1 receptor is 7.30.

The term pIC50 denotes the IC50 on a negative log10 scale, so that one unit is a factor of ten. At Histamine H1 receptor, `CC(C#Cc1ccc(CN2CCN([C@H](c3ccccc3)c3ccc(Cl)cc3)CC2)o1)N(O)C(N)=O` (some centres undefined) had a negative-log Ki (pKi) of 6.72. Further, the negative logarithm of the IC50 (pIC50) in data set [1] was 5.46.

Turning to `NC(=O)N(O)CCC#Cc1ccc(CN2CCN([C@H](c3ccccc3)c3ccc(Cl)cc3)CC2)o1`, the negative-log IC50 (pIC50) in data set [1] is 6.38; in data set [2], above 6.70. The Clint in the data set listed under Rattus norvegicus is given as 33 ul min-1 (mg of protein)-1. The same molecule displayed a Permeability in data set [3] of 6e-06 cm/s.

Molecule `NC(=O)N(O)CCC#C[C@@H]1CC[C@@H](COc2ccc(F)cc2)O1` showed a pIC50 in data set [1] of 6.93.

For the molecule `NC(=O)N(O)CCC#Cc1ccc(CN2CCN(C(c3ccc(F)cc3)c3ccc(F)cc3)CC2)o1`, the negative logarithm of the IC50 (pIC50) in data set [1] was 6.77; in data set [2], above 6.70.

At Histamine H1 receptor, `NC(=O)N(O)CCC#C[C@H]1CC[C@H](CN2CCN([C@H](c3ccccc3)c3ccc(Cl)cc3)CC2)O1` gave a pKi of 6.74. Besides, the pIC50 in data set [1] is 6.29.

Molecule `NC(=O)N(O)CCC#C[C@@H]1CC[C@@H](CN2CCN(C(c3ccc(F)cc3)c3ccc(F)cc3)CC2)O1` gave a pKi on Histamine H1 receptor of 6.18. The pIC50 in data set [1] was 6.85.
